{"source": "ChEMBL document CHEMBL1240400", "about": "“Comparative in vitro activities of nemonoxacin (TG-873870), a novel nonfluorinated quinolone, and other quinolones against clinical isolates” (2010)", "type_in_all_cases": "functional", "key": {"Citrobacter freundii": {"test_system": "Citrobacter freundii", "experiment": "Antibacterial activity against Citrobacter freundii by broth dilution method", "method_in_brief": "(§1)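 Broth microdilution per CLSI in panels spanning a dilution range of each agent. Cation-adjusted Mueller-Hinton broth, final inoculum 5 × 10^5 CFU/ml from a 0.5 McFarland suspension. Incubated overnight at 35°C in ambient air, with quality control strains in each run. MIC reported; values at or below the lowest concentration tested are given as that concentration.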"}, "Acinetobacter baumannii": {"test_system": "Acinetobacter baumannii", "experiment": "Antibacterial activity against Acinetobacter baumannii by broth dilution method", "method_in_brief": "as §1"}, "[1]": {"test_system": "Staphylococcus epidermidis", "experiment": "Antibacterial activity against methicillin resistant coagulase negative Staphylococcus epidermidis by broth dilution method"}, "Streptococcus viridans": {"test_system": "Streptococcus viridans", "experiment": "Antibacterial activity against Streptococcus viridans by broth dilution method", "method_in_brief": "(§2)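 Streptococci were tested by CLSI broth microdilution in Mueller-Hinton broth with 3% lysed horse blood, seeded from a 0.5 McFarland suspension. Incubated overnight at 35°C in ambient air, with quality control strains in each run. MIC taken over a per-agent dilution range.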"}, "Staphylococcus aureus [2]": {"test_system": "Staphylococcus aureus", "experiment": "Antibacterial activity against ciprofloxacin and methicillin resistant Staphylococcus aureus by broth dilution method", "method_in_brief": "(§3)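 Clinical isolates tested by CLSI broth microdilution in panels holding serial twofold drug dilutions in cation-adjusted Mueller-Hinton broth. Final inoculum 5 × 10^5 CFU/ml was made from a 0.5 McFarland suspension. Plates were incubated overnight at 35°C in ambient air, and the MIC was read as the lowest concentration inhibiting growth. Quality control strains were included in each run.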"}, "Enterobacter cloacae": {"test_system": "Enterobacter cloacae", "experiment": "Antibacterial activity against Enterobacter cloacae by broth dilution method"}, "Streptococcus pyogenes": {"test_system": "Streptococcus pyogenes", "experiment": "Antibacterial activity against Streptococcus pyogenes by broth dilution method", "method_in_brief": "as §2"}, "Klebsiella pneumoniae": {"test_system": "Klebsiella pneumoniae", "experiment": "Antibacterial activity against Klebsiella pneumoniae by broth dilution method", "method_in_brief": "as §1"}, "Staphylococcus": {"test_system": "Staphylococcus", "experiment": "Antibacterial activity against methicillin resistant coagulase negative Staphylococcus by broth dilution method"}, "Streptococcus pneumoniae [3]": {"test_system": "Streptococcus pneumoniae", "experiment": "Antibacterial activity against Levofloxacin susceptible Streptococcus pneumoniae by broth dilution method", "method_in_brief": "(§4)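 Streptococcus pneumoniae clinical isolates tested by CLSI broth microdilution. A 0.5 McFarland suspension was diluted into Mueller-Hinton broth with 3% lysed horse blood, then tested against serial drug dilutions. Plates were incubated overnight at 35°C in ambient air, and the MIC was read as the lowest inhibitory concentration. Quality control strains were included in each run.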"}, "Streptococcus agalactiae": {"test_system": "Streptococcus agalactiae", "experiment": "Antibacterial activity against Streptococcus agalactiae by broth dilution method", "method_in_brief": "as §2"}, "Escherichia coli [4]": {"test_system": "Escherichia coli", "experiment": "Antibacterial activity against ciprofloxacin susceptible Escherichia coli by broth dilution method", "method_in_brief": "as §1"}, "Streptococcus pneumoniae [5]": {"test_system": "Streptococcus pneumoniae", "experiment": "Antibacterial activity against Levofloxacin resistant Streptococcus pneumoniae by broth dilution method", "method_in_brief": "as §4"}, "Haemophilus influenzae": {"test_system": "Haemophilus influenzae", "experiment": "Antibacterial activity against Haemophilus influenzae by broth dilution method", "method_in_brief": "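Broth microdilution per CLSI using Haemophilus Test Medium broth, seeded from a 0.5 McFarland suspension. Incubated overnight at 35°C in ambient air, with quality control strains in each run. MIC read against a tested dilution range; values at the low limit are given as the lowest concentration.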"}, "Proteus mirabilis": {"test_system": "Proteus mirabilis", "experiment": "Antibacterial activity against Proteus mirabilis by broth dilution method"}, "Staphylococcus aureus [6]": {"test_system": "Staphylococcus aureus", "experiment": "Antibacterial activity against methicillin susceptible Staphylococcus aureus by broth dilution method"}, "Staphylococcus aureus [7]": {"test_system": "Staphylococcus aureus", "experiment": "Antibacterial activity against ciprofloxacin susceptible and methicillin resistant Staphylococcus aureus by broth dilution method", "method_in_brief": "as §3"}, "Escherichia coli [8]": {"test_system": "Escherichia coli", "experiment": "Antibacterial activity against ciprofloxacin resistant Escherichia coli by broth dilution method", "method_in_brief": "as §3"}, "Pseudomonas aeruginosa": {"test_system": "Pseudomonas aeruginosa", "experiment": "Antibacterial activity against Pseudomonas aeruginosa by broth dilution method"}}}
{"compound": "CO/N=C(\\C(=O)N[C@@H]1C(=O)N2C(C(=O)O)=C(CSc3nc(=O)c(O)nn3C)CS[C@H]12)c1csc(N)n1", "note": "[CEFTRIAXONE]", "values": [{"measurement": "MIC50", "setting": "Citrobacter freundii", "value": 0.25, "unit": "µg/mL"}, {"measurement": "MIC90", "setting": "Citrobacter freundii", "value": "> 8", "unit": "µg/mL"}, {"measurement": "MIC50", "setting": "Acinetobacter baumannii", "value": "> 8", "unit": "µg/mL"}, {"measurement": "MIC90", "setting": "Acinetobacter baumannii", "value": "> 8", "unit": "µg/mL"}, {"measurement": "MIC50", "setting": "[1]", "value": "> 8", "unit": "µg/mL"}, {"measurement": "MIC90", "setting": "[1]", "value": "> 8", "unit": "µg/mL"}, {"measurement": "MIC50", "setting": "Streptococcus viridans", "value": 0.25, "unit": "µg/mL"}, {"measurement": "MIC90", "setting": "Streptococcus viridans", "value": 0.5, "unit": "µg/mL"}, {"measurement": "MIC50", "setting": "Staphylococcus aureus [2]", "value": "> 8", "unit": "µg/mL"}, {"measurement": "MIC90", "setting": "Staphylococcus aureus [2]", "value": "> 8", "unit": "µg/mL"}, {"measurement": "MIC50", "setting": "Enterobacter cloacae", "value": "> 8", "unit": "µg/mL"}, {"measurement": "MIC90", "setting": "Enterobacter cloacae", "value": "> 8", "unit": "µg/mL"}, {"measurement": "MIC", "setting": "Streptococcus pyogenes", "value": "≤ 0.06", "unit": "µg/mL"}, {"measurement": "MIC50", "setting": "Streptococcus pyogenes", "value": "≤ 0.06", "unit": "µg/mL"}, {"measurement": "MIC90", "setting": "Streptococcus pyogenes", "value": "≤ 0.06", "unit": "µg/mL"}, {"measurement": "MIC50", "setting": "Klebsiella pneumoniae", "value": "> 8", "unit": "µg/mL"}, {"measurement": "MIC90", "setting": "Klebsiella pneumoniae", "value": "> 8", "unit": "µg/mL"}, {"measurement": "MIC50", "setting": "Staphylococcus", "value": "> 8", "unit": "µg/mL"}, {"measurement": "MIC90", "setting": "Staphylococcus", "value": "> 8", "unit": "µg/mL"}, {"measurement": "MIC50", "setting": "Streptococcus pneumoniae [3]", "value": 1, "unit": "µg/mL"}, {"measurement": "MIC90", "setting": "Streptococcus pneumoniae [3]", "value": 2, "unit": "µg/mL"}, {"measurement": "MIC50", "setting": "Streptococcus agalactiae", "value": "≤ 0.06", "unit": "µg/mL"}, {"measurement": "MIC90", "setting": "Streptococcus agalactiae", "value": 0.12, "unit": "µg/mL"}, {"measurement": "MIC50", "setting": "Escherichia coli [4]", "value": 0.06, "unit": "µg/mL"}, {"measurement": "MIC90", "setting": "Escherichia coli [4]", "value": "> 8", "unit": "µg/mL"}, {"measurement": "MIC50", "setting": "Streptococcus pneumoniae [5]", "value": 1, "unit": "µg/mL"}, {"measurement": "MIC90", "setting": "Streptococcus pneumoniae [5]", "value": 2, "unit": "µg/mL"}, {"measurement": "MIC50", "setting": "Haemophilus influenzae", "value": "≤ 0.03", "unit": "µg/mL"}, {"measurement": "MIC90", "setting": "Haemophilus influenzae", "value": "≤ 0.03", "unit": "µg/mL"}, {"measurement": "MIC50", "setting": "Proteus mirabilis", "value": "≤ 0.03", "unit": "µg/mL"}, {"measurement": "MIC90", "setting": "Proteus mirabilis", "value": "> 8", "unit": "µg/mL"}, {"measurement": "MIC50", "setting": "Staphylococcus aureus [6]", "value": 4, "unit": "µg/mL"}, {"measurement": "MIC90", "setting": "Staphylococcus aureus [6]", "value": 4, "unit": "µg/mL"}, {"measurement": "MIC50", "setting": "Staphylococcus aureus [7]", "value": "> 8", "unit": "µg/mL"}, {"measurement": "MIC90", "setting": "Staphylococcus aureus [7]", "value": "> 8", "unit": "µg/mL"}, {"measurement": "MIC50", "setting": "Escherichia coli [8]", "value": "> 8", "unit": "µg/mL"}, {"measurement": "MIC90", "setting": "Escherichia coli [8]", "value": 64, "unit": "µg/mL"}, {"measurement": "MIC", "setting": "Pseudomonas aeruginosa", "value": "> 8", "unit": "µg/mL"}, {"measurement": "MIC50", "setting": "Pseudomonas aeruginosa", "value": "> 8", "unit": "µg/mL"}, {"measurement": "MIC90", "setting": "Pseudomonas aeruginosa", "value": "> 8", "unit": "µg/mL"}]}
{"compound": "CCN1CCN(C(=O)N[C@@H](C(=O)N[C@@H]2C(=O)N3[C@@H]2SC(C)(C)[C@@H]3C(=O)O)c2ccccc2)C(=O)C1=O", "note": "[PIPERACILLIN]", "values": [{"measurement": "MIC50", "setting": "Citrobacter freundii", "value": 16, "unit": "µg/mL"}, {"measurement": "MIC90", "setting": "Citrobacter freundii", "value": "> 128", "unit": "µg/mL"}, {"measurement": "MIC50", "setting": "Acinetobacter baumannii", "value": "> 128", "unit": "µg/mL"}, {"measurement": "MIC90", "setting": "Acinetobacter baumannii", "value": "> 128", "unit": "µg/mL"}, {"measurement": "MIC50", "setting": "Enterobacter cloacae", "value": "> 128", "unit": "µg/mL"}, {"measurement": "MIC90", "setting": "Enterobacter cloacae", "value": "> 128", "unit": "µg/mL"}, {"measurement": "MIC50", "setting": "Klebsiella pneumoniae", "value": "> 128", "unit": "µg/mL"}, {"measurement": "MIC90", "setting": "Klebsiella pneumoniae", "value": "> 128", "unit": "µg/mL"}, {"measurement": "MIC50", "setting": "Escherichia coli [4]", "value": "> 128", "unit": "µg/mL"}, {"measurement": "MIC90", "setting": "Escherichia coli [4]", "value": "> 128", "unit": "µg/mL"}, {"measurement": "MIC50", "setting": "Proteus mirabilis", "value": 32, "unit": "µg/mL"}, {"measurement": "MIC90", "setting": "Proteus mirabilis", "value": "> 128", "unit": "µg/mL"}, {"measurement": "MIC", "setting": "Escherichia coli [8]", "value": 2, "unit": "µg/mL"}, {"measurement": "MIC90", "setting": "Escherichia coli [8]", "value": 0.5, "unit": "µg/mL"}, {"measurement": "MIC50", "setting": "Pseudomonas aeruginosa", "value": 128, "unit": "µg/mL"}, {"measurement": "MIC90", "setting": "Pseudomonas aeruginosa", "value": "> 128", "unit": "µg/mL"}]}
